Measurements from ChEMBL document CHEMBL3352649, “2,2'-Dihydroxybenzophenones and their carbonyl N-analogues as inhibitor scaffolds for MDR-involved human glutathione transferase isoenzyme A1-1” (Bioorg Med Chem, 2014).

What was measured:
[1] = target: T1, Glutathione S-transferase A1 (Homo sapiens, UniProt P08263); test: Mixed-type inhibition of human GSTA1 activity by double reciprocal Lineweaver-Burk graph
T1 sequence (P08263 whole entry): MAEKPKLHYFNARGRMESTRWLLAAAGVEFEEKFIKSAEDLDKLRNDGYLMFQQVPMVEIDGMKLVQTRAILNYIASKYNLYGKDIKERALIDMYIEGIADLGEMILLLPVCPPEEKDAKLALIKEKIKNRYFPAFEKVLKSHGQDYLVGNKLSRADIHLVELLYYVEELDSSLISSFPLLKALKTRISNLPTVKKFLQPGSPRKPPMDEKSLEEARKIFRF

[2] = target: T1, Glutathione S-transferase A1; test: Inhibition of human GSTA1 activity assessed as conjugation between CDNB and GSH
[3] = target: T2, Glutathione S-transferase A1 (Homo sapiens) (UniProt P08263); test: Inhibition of human GSTA1 activity assessed as conjugation between CDNB and GSH at 25 uM
T2 sequence (whole entry): T1 sequence (P08263 whole entry)
Outline: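 1 mL of 100 mM potassium phosphate pH 6.5, 0.75 µmol GSH, 25 nmol compound (from 5 mM DMSO stock), enzyme; 1 min at 25 °C, then 0.3 µmol CDNB. Read at 340 nm. Remaining activity is relative to a 5 µL DMSO replacement, mean of three assays.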

SMILES	Ki [1] [nM]	IC50 [2] [nM]	inhibition [3] [%]
O=C(c1ccccc1O)c1cc(Br)ccc1O	360	240	87.7
O=C(c1ccccc1O)c1ccccc1O			0
